Measurements taken from PMC4655421 (ACS Chemical Biology, 2015).
Where “and” joins values, the source holds several entries; their conditions need not be identical. Equal entries are not always repeated.

Columns and labels:
Rho-MatB [1] = molecular target: T1, Rho-MatB (Rhodopseudomonas palustris, UniProt Q6ND88, C106A/K488A/Q457C/R286C); assay: ATP titration of Rho-MatB in the presence of other nucleotides; assay type: binding; details: for fluorescence ratio of ATP titration: 1 μM Rho-MatB titrated with ATP in presence of 100 μM of the named nucleotide
T1 sequence (Q6ND88 1-503 C106A/R286C/Q457C/K488A): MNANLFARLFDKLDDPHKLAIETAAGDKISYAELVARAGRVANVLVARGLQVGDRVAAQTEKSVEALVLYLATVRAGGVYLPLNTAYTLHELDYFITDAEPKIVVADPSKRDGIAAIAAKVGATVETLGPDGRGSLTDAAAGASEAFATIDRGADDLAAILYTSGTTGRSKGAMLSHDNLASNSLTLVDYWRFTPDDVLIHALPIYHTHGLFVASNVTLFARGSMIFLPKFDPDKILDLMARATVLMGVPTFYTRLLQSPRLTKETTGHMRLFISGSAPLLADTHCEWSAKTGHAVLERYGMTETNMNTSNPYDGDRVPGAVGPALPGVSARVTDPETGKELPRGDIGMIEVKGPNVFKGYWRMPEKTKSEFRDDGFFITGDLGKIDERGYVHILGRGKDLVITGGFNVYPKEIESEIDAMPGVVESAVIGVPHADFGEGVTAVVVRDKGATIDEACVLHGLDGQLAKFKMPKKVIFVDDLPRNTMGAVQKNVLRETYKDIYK
In short: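 ATP was titrated into 1 μM labelled sensor, alone or with 100 μM ADP, dATP, ATPγS or AMP-PNP. Buffer was Hepes pH 7.0 / NaCl / MgCl2 / BSA, with excitation at 553 nm and emission at 571 nm. Dilution-corrected data were fitted to a quadratic binding equation to give the apparent Kd for ATP and the fluorescence ratio.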

Rho-MatB [2] = molecular target: T1, Rho-MatB; assay: Fluorescence of Rho-MatB with various ligands; assay type: binding; details: in words
ATeam = ATeam biosensor; cited from earlier work
Rho-MatB [3] = molecular target: T1, Rho-MatB; assay: Stopped-flow association and dissociation kinetics of Rho-MatB and ATP; assay type: binding; details: 25 °C
In short: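 Stopped-flow fluorescence at 25 °C in Hepes pH 7.0, NaCl, MgCl2, BSA buffer. In one format, a range of sensor concentrations in 10-fold excess over ATP gave single-exponential traces, with at least three traces averaged at 1.3 and 2.5 μM. In the other, 0.25 μM sensor was mixed with excess ATP, giving biphasic traces. kobs (fast phase) was plotted against the excess reactant; linear-regression slope gave association and intercept gave dissociation.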

Rho-MatB [4] = molecular target: T1, Rho-MatB; assay: Fluorescence titration of nucleotides to Rho-MatB; assay type: binding
RpMatB K488A = details: read-out: Kd for ATP; unlabeled RpMatB K488A; cited from earlier work
pyruvate kinase = pyruvate kinase (Oryctolagus cuniculus, UniProt P11974); assay: Steady-state ATP production by pyruvate kinase monitored by Rho-MatB; assay type: biochemical, rabbit
[5] = 0.25 μM Rho-MatB, ATP in large excess
[6] = Rho-MatB in 10-fold excess over ATP

Sequence of pyruvate kinase (P11974 whole entry): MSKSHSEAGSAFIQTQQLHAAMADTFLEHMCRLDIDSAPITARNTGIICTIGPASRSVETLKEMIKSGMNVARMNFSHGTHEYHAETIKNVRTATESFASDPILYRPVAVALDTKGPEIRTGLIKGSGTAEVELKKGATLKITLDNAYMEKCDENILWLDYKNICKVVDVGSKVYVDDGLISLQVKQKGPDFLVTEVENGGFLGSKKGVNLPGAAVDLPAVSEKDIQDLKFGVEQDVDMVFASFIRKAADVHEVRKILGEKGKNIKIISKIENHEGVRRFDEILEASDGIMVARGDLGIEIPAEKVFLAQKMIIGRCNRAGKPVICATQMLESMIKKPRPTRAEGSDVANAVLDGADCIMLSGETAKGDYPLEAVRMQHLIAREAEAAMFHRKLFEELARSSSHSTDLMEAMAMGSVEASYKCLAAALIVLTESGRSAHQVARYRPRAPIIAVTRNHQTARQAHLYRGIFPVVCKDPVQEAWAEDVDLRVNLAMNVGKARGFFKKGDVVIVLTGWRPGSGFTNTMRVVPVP

Nc1ncnc2c1ncn2[C@@H]1O[C@H](COP(=O)(O)OP(=O)(O)O)[C@@H](O)[C@H]1O [ADP]
fluorescence ratio of ATP titration (Rho-MatB [1]): 3.0

Nc1ncnc2c1ncn2[C@@H]1O[C@H](COP(=O)(O)OP(=O)(O)NP(=O)(O)O)[C@@H](O)[C@H]1O [AMP-PNP, adenosine 5′-(β,γ-imido)triphosphate]
fluorescence ratio of ATP titration (Rho-MatB [1]): 2.4

Nc1ncnc2c1ncn2[C@@H]1O[C@H](COP(=O)(O)O)[C@@H](O)[C@H]1O [AMP]
effect on the fluorescence of Rho-MatB (Rho-MatB [2]): did not significantly affect the fluorescence

Nc1ncnc2c1ncn2[C@@H]1O[C@H](COP(=O)(O)OP(=O)(O)OP(=O)(O)O)[C@@H](O)[C@H]1O [ATP]
higher affinity for ATP than ADP (ATeam): 30 fold
association rate constant (fast phase) (Rho-MatB [3]; [5]): 1.83 ± 0.02 μM^–1 s^–1 and 1.8 μM^–1 s^–1
intercept (dissociation rate constant, fast phase) (Rho-MatB [3]; [5]): 8.15 ± 0.17 s^–1 and 8.2 s^–1
association rate constant (Rho-MatB [3]; [6]): 0.72 μM^–1 s^–1
intercept (dissociation rate constant) (Rho-MatB [3]; [6]): 8.0 s^–1 and 7.95 ± 0.18 s^–1
higher affinity for ATP than ADP (Rho-MatB [4]; Rho-MatB): 67 fold
increase in fluorescence intensity on ATP binding (Rho-MatB [4]; excitation 553 nm, emission 575 nm, 1 μM Rho-MatB): 3.7 fold
Kd (RpMatB K488A): 0.31 µM

Nc1ncnc2c1ncn2[C@@H]1O[C@H](CO[P@](=O)(O)O[P@](=O)(O)O[P@@](=O)(O)S)[C@@H](O)[C@H]1O [ATPγS, adenosine 5′-(γ-thio)triphosphate]
fluorescence ratio of ATP titration (Rho-MatB [1]): 1.9
increase of apparent Kd for ATP (Rho-MatB [1]; fixed concentration of the named nucleotide): ~5 fold
Kd (Rho-MatB [4]): 16.2 ± 0.8 µM

Nc1nc2c(ncn2[C@@H]2O[C@H](COP(=O)(O)OP(=O)(O)O)[C@@H](O)[C@H]2O)c(=O)[nH]1 [GDP]
effect on the fluorescence of Rho-MatB (Rho-MatB [2]): did not significantly affect the fluorescence

Nc1nc2c(ncn2[C@@H]2O[C@H](COP(=O)(O)OP(=O)(O)OP(=O)(O)O)[C@@H](O)[C@H]2O)c(=O)[nH]1 [GTP]
effect on the fluorescence of Rho-MatB (Rho-MatB [2]): did not significantly affect the fluorescence

CC(C)(COP(=O)(O)OP(=O)(O)OC[C@H]1O[C@@H](n2cnc3c(N)ncnc32)[C@H](O)[C@@H]1OP(=O)(O)O)[C@@H](O)C(=O)NCCC(=O)NCCS [coenzyme A]
effect on the MgATP-induced fluorescence increase (Rho-MatB [2]): did not inhibit
effect on the fluorescence of Rho-MatB (Rho-MatB [2]): no effect

Nc1ncnc2c1ncn2[C@H]1C[C@H](O)[C@@H](COP(=O)(O)OP(=O)(O)OP(=O)(O)O)O1 [dATP]
fluorescence ratio of ATP titration (Rho-MatB [1]): 2.3

O=C(O)CC(=O)O [malonate]
effect on the MgATP-induced fluorescence increase (Rho-MatB [2]): did not inhibit
effect on the fluorescence of Rho-MatB (Rho-MatB [2]): no effect

C=C(OP(=O)(O)O)C(=O)O [phosphoenolpyruvate]
average specific activity (pyruvate kinase): 0.76 μM s^–1 U^–1 mL and 0.76 ± 0.02 μM s^–1 U^–1 mL
average Vmax (pyruvate kinase; n = 5): 0.0190 ± 0.0004 μM s^–1
